“And” between values parts separate entries of the source, which are not always exact repeats. Equal values may be shown once.
What was measured:
HEK-293T = experiment: Multiplex assay against HEK293T; format: toxicity, cell-based; conditions: human, number of replicates 2
In short: (§1)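 Hoechst33342, BioTracker Green Microtubule Cytoskeleton Dye, MitoTracker Red and Annexin V Alexa Fluor 680 were added to live cells at seeding, and imaging on a CQ1 microscope at 37°C and 5% CO2 followed compound addition. Gating by CellPathfinder machine learning separated cells into Hoechst high-intensity objects or normal cells, then normal cells into healthy, pyknosed or fragmented nuclei, then pyknosed cells into mitotic or apoptotic. Per cents of healthy-nucleus cells are reported for the tubulin, mitochondrial-mass and membrane-permeability phenotypes.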

U2OS = experiment: Multiplex assay against U2OS; format: toxicity, cell-based; conditions: human, number of replicates 2; in short: as §1
[1] = 12 h, 1 µM, compound concentration 1 uM
[2] = 12 h, 10 µM, compound concentration 10 uM
[3] = 24 h, 1 µM, compound concentration 1 uM
[4] = 24 h, 10 µM, compound concentration 10 uM
[5] = 48 h, 1 µM, compound concentration 1 uM
[6] = 48 h, 10 µM, compound concentration 10 uM

Question: Which results are given for CN(C)CCCNc1ccnc(Nc2cccc(Cl)c2)n1?
Answer: Population Apoptotic (%) (HEK-293T; [1]): 33% and 44%; Population Fragmented Nuclei (%) (HEK-293T; [1]): 2% and 3%; Population Healthy Nuclei (%) (HEK-293T; [1]): 86% and 87%; Population Hoechst High Intensity Objects (%) (HEK-293T; [1]): 6% and 7%; Population Membrane Permeable-Phenotype (%) (HEK-293T; [1]): 5% and 4%; Population Mitochondria Different-Phenotype (%) (HEK-293T; [1]): 17% and 13%; Population Mitotic Cells (%) (HEK-293T; [1]): 66% and 55%; Population Normal (%) (HEK-293T; [1]): 93% and 92%; Population Pyknosed Nuclei (%) (HEK-293T; [1]): 10% and 8%; Population Tubulin-Different-Phenotype (%) (HEK-293T; [1]): 51% and 48%; Total Cell Count (HEK-293T; [1]): 626 and 658; Population Apoptotic (%) (HEK-293T; [2]): 52% and 65%; Population Fragmented Nuclei (%) (HEK-293T; [2]): 4% and 3%; Population Healthy Nuclei (%) (HEK-293T; [2]): 87% and 88%; Population Hoechst High Intensity Objects (%) (HEK-293T; [2]): 10% and 11%; Population Membrane Permeable-Phenotype (%) (HEK-293T; [2]): 3% and 2%; Population Mitochondria Different-Phenotype (%) (HEK-293T; [2]): 37% and 32%; Population Mitotic Cells (%) (HEK-293T; [2]): 47% and 34%; Population Normal (%) (HEK-293T; [2]): 89% and 88%; Population Pyknosed Nuclei (%) (HEK-293T; [2]): 8%; Population Tubulin-Different-Phenotype (%) (HEK-293T; [2]): 79% and 75%; Total Cell Count (HEK-293T; [2]): 466 and 581; Population Apoptotic (%) (HEK-293T; [3]): 26% and 29%; Population Fragmented Nuclei (%) (HEK-293T; [3]): 3% and 4%; Population Healthy Nuclei (%) (HEK-293T; [3]): 89%; Population Hoechst High Intensity Objects (%) (HEK-293T; [3]): 6%; Population Membrane Permeable-Phenotype (%) (HEK-293T; [3]): 5% and 3%; Population Mitochondria Different-Phenotype (%) (HEK-293T; [3]): 5% and 4%; Population Mitotic Cells (%) (HEK-293T; [3]): 73% and 70%; Population Normal (%) (HEK-293T; [3]): 93%; Population Pyknosed Nuclei (%) (HEK-293T; [3]): 7% and 6%; Population Tubulin-Different-Phenotype (%) (HEK-293T; [3]): 31% and 30%; Total Cell Count (HEK-293T; [3]): 950 and 963; Population Apoptotic (%) (HEK-293T; [4]): 43% and 66%; Population Fragmented Nuclei (%) (HEK-293T; [4]): 3% and 4%; Population Healthy Nuclei (%) (HEK-293T; [4]): 92% and 90%; Population Hoechst High Intensity Objects (%) (HEK-293T; [4]): 7% and 14%; Population Membrane Permeable-Phenotype (%) (HEK-293T; [4]): 6% and 3%; Population Mitochondria Different-Phenotype (%) (HEK-293T; [4]): 32% and 35%; Population Mitotic Cells (%) (HEK-293T; [4]): 56% and 33%; Population Normal (%) (HEK-293T; [4]): 92% and 85%; Population Pyknosed Nuclei (%) (HEK-293T; [4]): 4% and 5%; Population Tubulin-Different-Phenotype (%) (HEK-293T; [4]): 79% and 83%; Total Cell Count (HEK-293T; [4]): 546 and 605; Population Apoptotic (%) (HEK-293T; [5]): 14% and 10%; Population Fragmented Nuclei (%) (HEK-293T; [5]): 11% and 8%; Population Healthy Nuclei (%) (HEK-293T; [5]): 86% and 87%; Population Hoechst High Intensity Objects (%) (HEK-293T; [5]): 9% and 8%; Population Membrane Permeable-Phenotype (%) (HEK-293T; [5]): 5% and 3%; Population Mitochondria Different-Phenotype (%) (HEK-293T; [5]): 0%; Population Mitotic Cells (%) (HEK-293T; [5]): 85% and 89%; Population Normal (%) (HEK-293T; [5]): 90% and 91%; Population Pyknosed Nuclei (%) (HEK-293T; [5]): 2% and 3%; Population Tubulin-Different-Phenotype (%) (HEK-293T; [5]): 15% and 17%; Total Cell Count (HEK-293T; [5]): 2534 and 2133; Population Fragmented Nuclei (%) (HEK-293T; [6]): 6% and 5%; Population Healthy Nuclei (%) (HEK-293T; [6]): 89% and 88%; Population Hoechst High Intensity Objects (%) (HEK-293T; [6]): 6% and 9%; Population Membrane Permeable-Phenotype (%) (HEK-293T; [6]): 6% and 5%; Population Mitochondria Different-Phenotype (%) (HEK-293T; [6]): 8% and 10%; Population Mitotic Cells (%) (HEK-293T; [6]): 86% and 42%; Population Normal (%) (HEK-293T; [6]): 93% and 90%; Population Pyknosed Nuclei (%) (HEK-293T; [6]): 3% and 5%; Population Tubulin-Different-Phenotype (%) (HEK-293T; [6]): 52%; Total Cell Count (HEK-293T; [6]): 814 and 883; Population Apoptotic (%) (U2OS; [1]): 60% and 50%; Population Fragmented Nuclei (%) (U2OS; [1]): 6% and 5%; Population Healthy Nuclei (%) (U2OS; [1]): 84% and 82%; Population Hoechst High Intensity Objects (%) (U2OS; [1]): 0%; Population Membrane Permeable-Phenotype (%) (U2OS; [1]): 0%; Population Mitochondria Different-Phenotype (%) (U2OS; [1]): 0%; Population Mitotic Cells (%) (U2OS; [1]): 39% and 50%; Population Normal (%) (U2OS; [1]): 100%; Population Pyknosed Nuclei (%) (U2OS; [1]): 9% and 11%; Population Tubulin-Different-Phenotype (%) (U2OS; [1]): 70% and 42%; Population Apoptotic (%) (U2OS; [2]): 50%; Population Fragmented Nuclei (%) (U2OS; [2]): 11% and 17%; Population Healthy Nuclei (%) (U2OS; [2]): 79% and 67%; Population Hoechst High Intensity Objects (%) (U2OS; [2]): 0%; Population Membrane Permeable-Phenotype (%) (U2OS; [2]): 4% and 5%; Population Mitochondria Different-Phenotype (%) (U2OS; [2]): 4% and 5%; Population Mitotic Cells (%) (U2OS; [2]): 50%; Population Normal (%) (U2OS; [2]): 100%; Population Pyknosed Nuclei (%) (U2OS; [2]): 9% and 14%; Population Tubulin-Different-Phenotype (%) (U2OS; [2]): 52% and 42%; Population Apoptotic (%) (U2OS; [3]): 66% and 82%; Population Fragmented Nuclei (%) (U2OS; [3]): 2% and 4%; Population Healthy Nuclei (%) (U2OS; [3]): 91% and 88%; Population Hoechst High Intensity Objects (%) (U2OS; [3]): 0%; Population Membrane Permeable-Phenotype (%) (U2OS; [3]): 0% and 2%; Population Mitochondria Different-Phenotype (%) (U2OS; [3]): 0% and 1%; Population Mitotic Cells (%) (U2OS; [3]): 33% and 17%; Population Normal (%) (U2OS; [3]): 100%; Population Pyknosed Nuclei (%) (U2OS; [3]): 6% and 7%; Population Tubulin-Different-Phenotype (%) (U2OS; [3]): 51% and 74%

From ChEMBL document CHEMBL5303300, “EUbOPEN Chemogenomics Library - Multiplex” (2023)
